According to ChEMBL document CHEMBL1154414, “In vitro and in vivo activities of T-705 against arenavirus and bunyavirus infections” (Antimicrob Agents Chemother, 2007):
Activity calls are given as the source filed them. The rule behind the calls is not given here.

Assays:
Pichinde virus [1] = test: Antiviral activity against Pichinde virus An 4763 infected Syrian golden hamster assessed as mean viral titer per 0.1 mL of serum at 15 mg/kg, po twice daily for 7 days administered 4 hrs before viral-challenge measured on day 7 of viral infection; type: functional
Punta Toro virus [2] = test: Antiviral activity against 500 PFU Punta Toro virus Adames infected C57BL/6 mouse assessed as animals with detectable virus level in liver at 200 mg/kg, po twice daily administered 4 hrs before viral challenge measured on day 4 of viral infection; type: functional
Outline: (§1)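 T-705 was suspended in 0.4% carboxymethylcellulose and given by oral gavage twice daily. Mice were infected subcutaneously with PTV. Five mice per group (10 placebo) were sacrificed on day 3 or 4. Liver homogenate or serum was serially diluted onto triplicate LLC-MK2 monolayers, and CPE was read at 6–8 days. The detection limit was 2.8 log10 CCID50 per 0.1 g liver or 0.1 ml serum.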

Punta Toro virus [3] = test: Antiviral activity against Punta Toro virus Adames infected Syrian golden hamster assessed as mean day of death at 15 mg/kg, po twice daily for 6 days administered 4 hrs before viral challenge; type: functional
[4] = test system: Respiratory syncytial virus; test: Antiviral activity against Respiratory syncytial virus; type: functional, organism-based; conditions: human respiratory syncytial virus
Tacaribe virus = test: Antiviral activity against Tacaribe virus TRVL11573 assessed as reduction of 1 log10 unit viral titer yields after 7 to 8 days; type: functional; conditions: Mammarenavirus tacaribeense
Punta Toro virus [5] = test: Antiviral activity against 500 PFU Punta Toro virus Adames infected C57BL/6 mouse assessed as mean viral titer per 0.1 g of liver at 10 mg/kg, po twice daily administered 4 hrs before viral challenge measured on day 3 of viral infection; type: functional
Outline: (§2)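 Mice were infected subcutaneously with PTV and dosed by oral gavage twice daily; 5 per group (10 placebo) were killed on day 3 or 4. Liver homogenate or serum was serially diluted onto triplicate LLC-MK2 monolayers, and CPE was read 6–8 days later. 50% endpoints gave log10 CCID50 per 0.1 g liver or 0.1 ml serum. Detection range was 2.8–9.5; undetectable samples were assigned <2.8.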

Punta Toro virus [6] = test: Antiviral activity against Punta Toro virus Adames infected Syrian golden hamster assessed as mean viral titer per 0.1 g of liver at 15 mg/kg, po twice daily administered 4 hrs before viral challenge measured on day 4 of viral infection; type: functional
Punta Toro virus [7] = test: Antiviral activity against 500 PFU Punta Toro virus Adames infected C57BL/6 mouse assessed as mean viral titer per 0.1 g of liver at 30 mg/kg, po twice daily administered 4 hrs before viral challenge measured on day 3 of viral infection; type: functional; outline: as §2
Punta Toro virus [8] = test: Antiviral activity against 500 PFU Punta Toro virus Adames infected C57BL/6 mouse assessed as mean serum ALT levels at 25 mg/kg, po twice daily administered 4 hrs before viral challenge measured on day 4 of viral infection; type: functional
Outline: (§3)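 C57BL/6 mice received subcutaneous PTV, then oral gavage twice daily for 5–7 days. T-705 was given in 0.4% CMC and ribavirin in saline. Five mice per group (10 placebo) were killed on day 3 or 4, and serum was collected. ALT activity was measured by kinetic assay. Three sham-infected mice set baselines.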

Pichinde virus [9] = test: Antiviral activity against Pichinde virus An 4763 infected Syrian golden hamster assessed as animals with detectable virus level in serum at 15 mg/kg, po twice daily for 7 days administered 4 hrs before viral-challenge measured on day 7 of viral infection; type: functional
Outline: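 Hamsters (groups of 15, placebo 25-30) were dosed orally by gavage twice daily (drug suspended in 0.4% CMC) after bilateral intraperitoneal challenge with 65 PFU. Five per group were killed on day 7. Liver homogenate or serum was serially diluted onto triplicate B-SC-1 wells, CPE was read at 6-8 days, and the 50% endpoint was taken. Range was 2.8-9.5 log10 CCID50/0.1 g or 0.1 ml, with undetectable assigned <2.8.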

Punta Toro virus [10] = test: Antiviral activity against 50 PFU Punta Toro virus Adames infected C57BL/6 mouse assessed as survival at 10 mg/kg, po twice daily for 5 days administered 24 hrs post viral challenge; type: functional, organism-based; design: dose 10 mg/kg
Outline: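 Groups of 15 mice (25–30 placebo) were inoculated subcutaneously with PTV. Drug in 0.4% carboxymethylcellulose was given by oral gavage twice daily.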

Punta Toro virus [11] = test: Antiviral activity against Punta Toro virus Adames infected Syrian golden hamster assessed as mean day of death at 60 mg/kg, po twice daily for 6 days administered 4 hrs before viral challenge; type: functional
Punta Toro virus [12] = test: Antiviral activity against Punta Toro virus Adames infected Syrian golden hamster assessed as mean serum ALT levels at 60 mg/kg, po twice daily administered 4 hrs before viral challenge measured on day 4 of viral infection; type: functional
Punta Toro virus [13] = test: Antiviral activity against 500 PFU Punta Toro virus Adames infected C57BL/6 mouse assessed as animals with detectable virus level in liver at 5 mg/kg, po twice daily administered 4 hrs before viral challenge measured on day 3 of viral infection; type: functional; outline: as §1
Punta Toro virus [14] = test: Antiviral activity against Punta Toro virus Adames infected Syrian golden hamster assessed as animals with detectable virus level in serum at 15 mg/kg, po twice daily administered 4 hrs before viral challenge measured on day 4 of viral infection; type: functional
Punta Toro virus [15] = test: Antiviral activity against 500 PFU Punta Toro virus Adames infected C57BL/6 mouse assessed as animals with detectable virus level in liver at 50 mg/kg, po twice daily administered 4 hrs before viral challenge measured on day 4 of viral infection; type: functional; outline: as §1
Pichinde virus [16] = test: Antiviral activity against Pichinde virus An 4763 infected Syrian golden hamster assessed as survival at 60 mg/kg, po twice daily for 7 days administered 4 hrs before viral-challenge; type: functional
Punta Toro virus [17] = test: Antiviral activity against 500 PFU Punta Toro virus Adames infected C57BL/6 mouse assessed as animals with detectable virus level in serum at 5 mg/kg, po twice daily administered 4 hrs before viral challenge measured on day 3 of viral infection; type: functional; outline: as §1
Punta Toro virus [18] = test: Antiviral activity against Punta Toro virus Adames infected Syrian golden hamster assessed as mean viral titer per 0.1 mL of serum at 60 mg/kg, po twice daily administered 4 hrs before viral challenge measured on day 4 of viral infection; type: functional
Punta Toro virus [19] = test: Antiviral activity against 500 PFU Punta Toro virus Adames infected C57BL/6 mouse assessed as mean viral titer per 0.1 g of liver at 25 mg/kg, po administered 4 hrs before viral challenge measured on day 4 of viral infection; type: functional; outline: as §2
Pichinde virus [20] = test: Antiviral activity against Pichinde virus An 4763 infected Syrian golden hamster assessed as mean day of death at 60 mg/kg, po twice daily for 7 days administered 4 hrs before viral-challenge; type: functional
Punta Toro virus [21] = test: Antiviral activity against 500 PFU Punta Toro virus Adames infected C57BL/6 mouse assessed as survival at 50 mg/kg, po twice daily for 5 days administered 4 hrs before viral challenge; type: functional, organism-based; design: dose 50 mg/kg
Outline: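 PTV was inoculated subcutaneously into mice in groups of 15 (25–30 placebo). Dosing was by oral gavage twice daily for 5–7 days, with T-705 suspended in 0.4% CMC and ribavirin in saline. Remaining animals were observed 21–28 days for survival and day of death. Test doses had first been checked for tolerance in uninfected animals.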

Punta Toro virus [22] = test: Antiviral activity against 500 PFU Punta Toro virus Adames infected C57BL/6 mouse assessed as mean serum ALT levels at 75 mg/kg, po twice daily administered 4 hrs before viral challenge measured on day 4 of viral infection; type: functional; outline: as §3
Pichinde virus [23] = test: Antiviral activity against Pichinde virus An 4763 infected Syrian golden hamster assessed as inhibition of liver damage at 50 mg/kg, po twice daily for 7 days administered 72 hrs post viral-challenge measured on day 7 of viral infection; type: functional, organism-based; design: dose 50 mg/kg

Question: For `NC(=O)c1nc(F)cnc1O` [FAVIPIRAVIR], which log10CCID50 (Pichinde virus [1]) is on record?
Answer: <5.3

Question: What about the Activity (Punta Toro virus [2]) of the same compound?
Answer: 0%

Question: And the Activity (Punta Toro virus [3])?
Answer: 5.4 days

Question: And the EC50 [4]?
Answer: 261 µM

Question: What about the EC90 (Tacaribe virus) of the same compound?
Answer: 6 µM

Question: What about the log10CCID50 (Punta Toro virus [5]) of the same compound?
Answer: <2.8

Question: What about the log10CCID50 (Punta Toro virus [6]) of the same compound?
Answer: >6.9

Question: What about the log10CCID50 (Punta Toro virus [7]) of the same compound?
Answer: <2.8

Question: And the Activity (Punta Toro virus [8])?
Answer: 69 IU/L

Question: And the Activity (Pichinde virus [9])?
Answer: 80%

Question: What about the Activity (Punta Toro virus [10]) of the same compound?
Answer: inactive

Question: And the Activity (Punta Toro virus [11])?
Answer: 6 days

Question: And the Activity (Punta Toro virus [12])?
Answer: 17 IU/L

Question: What about the Activity (Punta Toro virus [13]) of the same compound?
Answer: 0%

Question: And the Activity (Punta Toro virus [14])?
Answer: 100%

Question: And the Activity (Punta Toro virus [15])?
Answer: 0%

Question: And the Activity (Pichinde virus [16])?
Answer: 90%

Question: What about the Activity (Punta Toro virus [17]) of the same compound?
Answer: 100%

Question: What about the log10CCID50 (Punta Toro virus [18]) of the same compound?
Answer: <3.8

Question: And the log10CCID50 (Punta Toro virus [19])?
Answer: <2.8

Question: And the Activity (Pichinde virus [20])?
Answer: 22 days

Question: What about the Activity (Punta Toro virus [21]) of the same compound?
Answer: Active

Question: How did the Activity (Punta Toro virus [22]) turn out when `NC(=O)c1ncn([C@@H]2O[C@H](CO)[C@@H](O)[C@H]2O)n1` [RIBAVIRIN] was run?
Answer: 38 IU/L

Question: And the Activity (Pichinde virus [23])?
Answer: Active
